Reference: ChEMBL document CHEMBL1157169, “A class of novel nitronyl nitroxide labeling basic and acidic amino acids: synthesis, application for preparing ESR optionally labeling peptides, and bioactivity investigations” (Bioorg Med Chem, 2008)
One block for each molecule: values may come before it.

Key:
Rattus norvegicus [1] = test: Antithrombotic activity in Wistar rat assessed as dry thrombus weight at 20 mg/kg; assay type: functional
How it was run: (§1)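 Male Wistar rats (250–300 g) anesthetized with pentobarbital sodium (80.0 mg/kg, ip). The right carotid artery and left jugular vein were cannulated via a polyethylene tube containing a thread, filled with NS or compound dissolved in NS (vehicle NS). Blood shunted 15 min. The thread was weighed wet, then after 2 weeks in a desiccator weighed dry. n = 10, ANOVA.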

Rattus norvegicus [2] = test: Antithrombotic activity in Wistar rat assessed as wet thrombus weight at 20 mg/kg; assay type: functional; how it was run: as §1
PC-12 [3] = test: Radical scavenging activity in rat PC12 cells assessed as inhibition of nitric oxide radical-induced cell damage by MTT assay; assay type: functional, cell-based
How it was run: (§2)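 PC12 cells grown in DMEM with 10% heat-inactivated horse serum, 5% FBS and 1.0 mM pyruvate at 37 °C, 5% CO2. Seeded at 20,000 cells/well on poly-L-lysine and attached 24 h. Pretreated 1 h with 12.5–200 µM compound. Damage induced by SNP 2 mM for 2 h (NO), H2O2 1 mM for 1 h, or H2O2 1 mM/Fe(II) 30 µM for 1 h (·OH). Media replaced, cells incubated 14 h, survival measured by MTT.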

Oryctolagus cuniculus [4] = species on record: Oryctolagus cuniculus; test: Thrombolytic activity against rabbit fibrinogen assessed as fibrinogen lysis area at 2.2 uM
How it was run: (§3)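 Equal volumes of 0.3% rabbit fibrinogen and 0.95% agarose in 50 mM sodium barbiturate buffer (pH 7.8), coagulated with thrombin (100 IU/mL). After 30 min at 4 °C, 5 mm wells were punched and 30 µl of sample in NS added per well. Plates incubated and lysis area measured in mm². ANOVA.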

Aorta [5] = test: Nitric oxide radical scavenging activity in rat aortic strip assessed as inhibition of acetylcholine-induced vasorelaxation at 100 uM; assay type: functional, tissue-based
Plasma [6] = test: Thrombolytic activity in rabbit plasma assessed as euglobulin clot lysis time at 2.2 uM; assay type: functional, Oryctolagus cuniculus
How it was run: (§4)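 Rabbit plasma diluted 1:20 in water and precipitated at pH 5.7 with 0.25% acetic acid for 30 min at 4 °C. Centrifuged at 2000g for 15 min. […] Sample added and time to clot lysis recorded.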

Plasma [7] = test: Thrombolytic activity in rabbit plasma assessed as euglobulin clot lysis time at 4.5 uM; assay type: functional, Oryctolagus cuniculus; how it was run: as §4
Aorta [8] = test: Nitric oxide radical scavenging activity in rat aortic strip assessed as inhibition of acetylcholine-induced vasorelaxation at 10 uM; assay type: functional, tissue-based
Rattus norvegicus [9] = test: Thrombolytic activity in Wistar rat assessed as reduction in thrombus weight at 10 umol/kg; assay type: functional
How it was run: (§5)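 Male Wistar rats (200–300 g) anesthetized with pentobarbital sodium (80.0 mg/kg, ip). A steel helix was left 15 min in 1.0 ml carotid artery blood, and the helix with thrombus was weighed. It was placed in a polyethylene tube filled with heparin sodium (50 IU/ml NS) inserted into the left jugular vein. Heparin was injected, then compound dissolved in NS. Read-out is reduction in thrombus weight.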

Rattus norvegicus [10] = test: Thrombolytic activity in Wistar rat assessed as reduction in thrombus weight at 2.5 umol/kg; assay type: functional; how it was run: as §5
Oryctolagus cuniculus [11] = species on record: Oryctolagus cuniculus; test: Thrombolytic activity against rabbit fibrinogen assessed as fibrinogen lysis area at 4.5 uM; how it was run: as §3
PC-12 [12] = test: Radical scavenging activity in rat PC12 cells assessed as inhibition of hydroxyl radical-induced cell damage by MTT assay; assay type: functional, cell-based; how it was run: as §2
Oryctolagus cuniculus [13] = species on record: Oryctolagus cuniculus; test: Thrombolytic activity against rabbit fibrinogen assessed as fibrinogen lysis area at 1.1 uM; how it was run: as §3
Aorta [14] = test: Nitric oxide radical scavenging activity in rat aortic strip assessed as inhibition of acetylcholine-induced vasorelaxation at 1 uM; assay type: functional, tissue-based
Rattus norvegicus [15] = test: Thrombolytic activity in Wistar rat assessed as reduction in thrombus weight at 5 umol/kg; assay type: functional; how it was run: as §5
PC-12 [16] = test: Radical scavenging activity in rat PC12 cells assessed as inhibition of hydrogen peroxide radical-induced cell damage by MTT assay; assay type: functional, cell-based; how it was run: as §2
Plasma [17] = test: Thrombolytic activity in rabbit plasma assessed as euglobulin clot lysis time at 1.1 uM; assay type: functional, Oryctolagus cuniculus; how it was run: as §4
Blood [18] = test: Inhibition of 1 uM adenosine diphosphate-induced platelet aggregation in rabbit blood; assay type: functional, Oryctolagus cuniculus
How it was run: (§6)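 Platelet-rich plasma made by centrifuging normal rabbit blood anticoagulated with sodium citrate (3.8% final). Platelets adjusted to 2×10^5/µl with autologous plasma. Aggregation induced by PAF or ADP (final 10^-5–10^-7 M) and read by turbidimetry in an aggregometer. Maximal aggregation rate (Am%) taken as peak height of the curve.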

[19] = Aqueous stability assessed as decomposition time at pH 2.0; assay type: physicochemical; conditions: buffer
How it was run: (§7)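 Each sample dissolved in aqueous solution at pH 2.0, 7.4 or 11.5 (final 10^-2 mM) and held at room temperature for up to 200 h. Decomposition followed by TLC (CHCl3/CH3OH, 20:1). Value is the time at which decomposition appeared.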

Blood [20] = test: Inhibition of 1 uM platelet activating factor-induced platelet aggregation in rabbit blood; assay type: functional, Oryctolagus cuniculus; how it was run: as §6
[21] = Aqueous stability assessed as decomposition time at pH 11.5; assay type: physicochemical; conditions: buffer; how it was run: as §7
Rattus norvegicus [22] = test: Antithrombotic activity in Wistar rat assessed as wet thrombus weight at 5 umol/kg; assay type: functional; how it was run: as §1
[23] = Aqueous stability assessed as decomposition time at pH 7.4; assay type: physicochemical; conditions: buffer; how it was run: as §7
Blood [24] = test: Inhibition of 0.1 uM platelet activating factor-induced platelet aggregation in rabbit blood; assay type: functional, Oryctolagus cuniculus; how it was run: as §6
Rattus norvegicus [25] = test: Antithrombotic activity in Wistar rat assessed as dry thrombus weight at 5 umol/kg
Blood [26] = test: Inhibition of 10 uM adenosine diphosphate-induced platelet aggregation in rabbit blood; assay type: functional, Oryctolagus cuniculus; how it was run: as §6
Blood [27] = test: Inhibition of 10 uM platelet activating factor-induced platelet aggregation in rabbit blood; assay type: functional, Oryctolagus cuniculus; how it was run: as §6
Blood [28] = test: Inhibition of 0.1 uM adenosine diphosphate-induced platelet aggregation in rabbit blood; assay type: functional, Oryctolagus cuniculus; how it was run: as §6

SMILES: CC(=O)Oc1ccccc1C(=O)O [ASPIRIN]
- Activity (Rattus norvegicus [1]): 4.04 mg
- Activity (Rattus norvegicus [2]): 24.16 mg

- Activity (Oryctolagus cuniculus [4]): 216 mm2
- Activity (Oryctolagus cuniculus [11]): 234 mm2
- Activity (Oryctolagus cuniculus [13]): 197 mm2
SMILES: C[C@H](NC(=O)[C@@H]1CCCN1)C(=O)N[C@@H](CCCCNC(=O)COc1ccc(C2=[N+]([O-])C(C)(C)C(C)(C)N2O)cc1)C(=O)O
- EC50 (PC-12 [3]): 89 µM
- inhibition (Aorta [5]): 99.1%
- Time (Plasma [6]): 128.8 min
- Time (Plasma [7]): 102.95 min
- inhibition (Aorta [8]): 73.9%
- Activity (Rattus norvegicus [9]): 24.2 mg
- Activity (Rattus norvegicus [10]): 11.06 mg
- EC50 (PC-12 [12]): 99 µM
- inhibition (Aorta [14]): 26.6%
- Activity (Rattus norvegicus [15]): 15.38 mg
- EC50 (PC-12 [16]): 28.8 µM
- Time (Plasma [17]): 149 min

- Time [19]: > 200 h
- Time [21]: > 200 h
- Time [23]: > 200 h
- Activity (Oryctolagus cuniculus [11]): 26.6 mm2
SMILES: CC1(C)N(O)C(c2ccc(OCC(=O)O)cc2)=[N+]([O-])C1(C)C
- inhibition (INH) (Blood [18]): 50.65%
- EC50 (PC-12 [3]): 92.3 µM
- inhibition (INH) (Blood [20]): 51.4%
- inhibition (Aorta [5]): 99%
- Time (Plasma [7]): 223.11 min
- inhibition (Aorta [8]): 72.4%
- Activity (Rattus norvegicus [22]): 38.76 mg
- inhibition (INH) (Blood [24]): 52.45%
- Activity (Rattus norvegicus [9]): 12.11 mg
- dry thrombus weight (Rattus norvegicus [25]): 6.67 mg
- inhibition (INH) (Blood [26]): 51.98%
- inhibition (Aorta [14]): 25.3%
- EC50 (PC-12 [16]): 31.6 µM
- inhibition (INH) (Blood [27]): 53.8%
- inhibition (INH) (Blood [28]): 49.33%
